One block for each molecule: values may come before it. Activity calls are given as the source filed them. No cut-off for these calls is given here.
How the values were obtained:
[1] = target: T1, Protein deacetylase HDAC6 (Homo sapiens, UniProt Q9UBN7); assay: Inhibition of full length recombinant human N-terminal GST-tagged HDAC6 expressed in baculovirus infected insect cells using RHK-K(Ac)-AMC as substrate after 90 mins by fluorescence assay
T1 sequence (Q9UBN7 whole entry): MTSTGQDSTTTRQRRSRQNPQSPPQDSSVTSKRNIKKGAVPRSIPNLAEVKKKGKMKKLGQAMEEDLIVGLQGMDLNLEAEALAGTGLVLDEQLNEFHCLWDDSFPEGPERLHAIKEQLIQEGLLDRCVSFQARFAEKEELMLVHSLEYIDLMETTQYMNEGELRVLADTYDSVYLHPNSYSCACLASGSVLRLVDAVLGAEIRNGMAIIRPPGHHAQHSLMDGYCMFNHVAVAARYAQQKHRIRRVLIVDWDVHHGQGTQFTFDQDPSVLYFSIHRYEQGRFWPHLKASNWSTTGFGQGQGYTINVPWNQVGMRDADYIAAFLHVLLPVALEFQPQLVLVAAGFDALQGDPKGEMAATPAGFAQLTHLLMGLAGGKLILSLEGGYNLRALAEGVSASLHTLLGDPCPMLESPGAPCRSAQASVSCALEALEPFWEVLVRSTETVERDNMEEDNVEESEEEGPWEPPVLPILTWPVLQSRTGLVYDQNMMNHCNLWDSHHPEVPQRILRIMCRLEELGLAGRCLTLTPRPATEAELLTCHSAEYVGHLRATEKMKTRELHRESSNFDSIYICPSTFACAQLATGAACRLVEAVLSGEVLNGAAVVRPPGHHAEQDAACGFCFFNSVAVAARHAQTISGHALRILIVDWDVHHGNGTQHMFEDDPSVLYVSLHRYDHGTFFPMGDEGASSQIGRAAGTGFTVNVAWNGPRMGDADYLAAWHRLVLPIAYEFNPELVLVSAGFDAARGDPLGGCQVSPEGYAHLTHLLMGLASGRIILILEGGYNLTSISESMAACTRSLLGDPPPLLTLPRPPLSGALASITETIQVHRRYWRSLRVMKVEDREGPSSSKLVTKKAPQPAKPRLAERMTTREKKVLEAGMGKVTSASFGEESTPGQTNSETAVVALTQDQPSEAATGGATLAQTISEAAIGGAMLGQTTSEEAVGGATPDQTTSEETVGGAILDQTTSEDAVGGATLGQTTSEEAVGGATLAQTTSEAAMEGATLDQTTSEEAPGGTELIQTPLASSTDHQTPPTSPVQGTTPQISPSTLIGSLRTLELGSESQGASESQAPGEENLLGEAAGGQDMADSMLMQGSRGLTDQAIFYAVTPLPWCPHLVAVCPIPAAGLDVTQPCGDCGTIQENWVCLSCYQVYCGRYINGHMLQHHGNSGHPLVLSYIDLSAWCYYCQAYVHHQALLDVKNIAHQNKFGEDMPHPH

NCI-H929 [2] = assay: Antiproliferative activity against human NCI-H929 cells after 48 hrs by SRB assay; type: functional; details: NCI-H929, 48 h
Summary of the method: (§1)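 Cells were exposed to test compounds at the indicated concentrations for 48 h. They were then fixed with 10% trichloroacetic acid, stained 30 min with 0.4% SRB in 1% AcOH, and washed with 1% AcOH. Bound dye was solubilized in 10 mM Tris base and OD read at 510 nm. Lines cultured in RPMI 1640 with 20% FBS and penicillin/streptomycin, 37°C, 5% CO2.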

U-266 [3] = assay: Antiproliferative activity against human U266 cells after 48 hrs by SRB assay; type: functional; details: U-266, 48 h; summary of the method: as §1
[4] = Antiproliferative activity against human HS5 cells after 48 hrs by SRB assay; type: cell-based; summary of the method: as §1
RPMI-8226 [5] = assay: Antiproliferative activity against human RPMI8226 cells after 48 hrs by SRB assay; type: functional; details: RPMI-8226, 48 h; summary of the method: as §1
[6] = Apparent permeability from basolateral to apical side in human Caco2 cells at 10 uM after 2 hrs by LC-MS/MS analysis; type: ADME, cell-based; details: Caco-2
Summary of the method: (§2)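 Caco-2 cells seeded at 8.4 × 10^4 cells/cm2 on polycarbonate inserts for 21 days. For A→B, donor was apical (HBSS/MES pH 6.5, 10 µM compound) and receiver basolateral (HBSS/HEPES pH 7.4). For B→A, donor was basolateral (HBSS/HEPES pH 7.4, 10 µM) and receiver apical (HBSS/MES pH 6.5). Incubated at 37 °C for 2 h. Receiver sampled at 30, 60, 90 and 120 min, donor at 0 and 120 min.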

[7] = Apparent permeability from apical to basolateral side in human Caco2 cells at 10 uM after 2 hrs by LC-MS/MS analysis; type: ADME, cell-based; details: Caco-2; summary of the method: as §2
[8] = Efflux ratio of apparent permeability from in human Caco2 cells at 10 uM after 2 hrs by LC-MS/MS analysis; type: ADME, cell-based; details: Caco-2; summary of the method: as §2
[9] = Apparent permeability from apical to basolateral side in human Caco2 cells assessed as drug recovery at 10 uM after 2 hrs by LC-MS/MS analysis; type: ADME, cell-based; details: Caco-2, read-out: Drug recovery; summary of the method: as §2
[10] = Apparent permeability from basolateral to apical side in human Caco2 cells assessed as drug recovery at 10 uM after 2 hrs by LC-MS/MS analysis; type: ADME, cell-based; details: Caco-2, read-out: Drug recovery; summary of the method: as §2
NCI-H929 [11] = assay: Cell cycle arrest in human NCI-H929 cells assessed as accumulation at sub-G1 phase at 2.5 nM after 24 hrs by propidium iodide staining based flow cytometry (reference value: 5.59%); type: functional
U-266 [12] = assay: Induction of apoptosis in human U266 cells at 2.5 nM after 24 hrs by Annexin V/propidium iodide staining based flow cytometry; type: functional, cell-based
U-266 [13] = assay: Cell cycle arrest in human U266 cells assessed as accumulation at G0/G1 phase at 2.5 nM after 24 hrs by propidium iodide staining based flow cytometry (reference value: 40.29%); type: functional
RPMI-8226 [14] = assay: Cell cycle arrest in human RPMI8226 cells assessed as accumulation at G0/G1 phase at 2.5 nM after 24 hrs by propidium iodide staining based flow cytometry (reference value: 44.67%); type: functional
NCI-H929 [15] = assay: Cell cycle arrest in human NCI-H929 cells assessed as accumulation at G2/M phase at 2.5 nM after 24 hrs by propidium iodide staining based flow cytometry (reference value: 31.63%); type: functional
U-266 [16] = assay: Cell cycle arrest in human U266 cells assessed as accumulation at S phase at 2.5 nM after 24 hrs by propidium iodide staining based flow cytometry (reference value: 14.05%); type: functional
NCI-H929 [17] = assay: Cell cycle arrest in human NCI-H929 cells assessed as accumulation at G0/G1 phase at 2.5 nM after 24 hrs by propidium iodide staining based flow cytometry (reference value: 49.39%); type: functional
RPMI-8226 [18] = assay: Cell cycle arrest in human RPMI8226 cells assessed as accumulation at sub-G1 phase at 2.5 nM after 24 hrs by propidium iodide staining based flow cytometry (reference value: 12.25%); type: functional
U-266 [19] = assay: Cell cycle arrest in human U266 cells assessed as accumulation at G2/M phase at 2.5 nM after 24 hrs by propidium iodide staining based flow cytometry (reference value: 35.13%); type: functional
RPMI-8226 [20] = assay: Cell cycle arrest in human RPMI8226 cells assessed as accumulation at S phase at 2.5 nM after 24 hrs by propidium iodide staining based flow cytometry (reference value: 19.53%); type: functional
NCI-H929 [21] = assay: Cell cycle arrest in human NCI-H929 cells assessed as accumulation at S phase at 2.5 nM after 24 hrs by propidium iodide staining based flow cytometry (reference value: 13.5%); type: functional
RPMI-8226 [22] = assay: Cell cycle arrest in human RPMI8226 cells assessed as accumulation at G2/M phase at 2.5 nM after 24 hrs by propidium iodide staining based flow cytometry (reference value: 23.94%); type: functional
RPMI-8226 [23] = assay: Antitumor activity against human RPMI8226 cells xenografted in nude mouse assessed as tumor growth inhibition at 1 mg/kg, iv or ip administered once in week for 35 days relative to control; type: functional; details: RPMI-8226, 840 h, read-out: TGI
Summary of the method: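 RPMI 8226 cells (1 × 10^7) implanted s.c. in eight-week-old male nude mice. At mean tumor volume 200 mm3, mice randomized into four groups (n = 8). Caliper measurement every 3–4 days, volume L×W²/2. %TGI computed from treated versus control volume changes relative to time 0.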

NCI-H929 [24] = assay: Induction of apoptosis in human NCI-H929 cells at 2.5 nM after 24 hrs by Annexin V/propidium iodide staining based flow cytometry; type: functional, cell-based
RPMI-8226 [25] = assay: Induction of apoptosis in human RPMI8226 cells at 2.5 nM after 24 hrs by Annexin V/propidium iodide staining based flow cytometry; type: functional, cell-based
Mus musculus = assay: Toxicity in nude mouse xenografted with human RPMI8226 cells assessed as death at 1 mg/kg, iv or ip administered once in week for 35 days; type: organism-based; details: in vivo, 840 h
Summary of the method: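 Male nude mice, eight weeks old, received 1 × 10^7 RPMI 8226 cells subcutaneously. At a mean tumour volume of 200 mm3 they were randomised into four groups (n = 8). Dosing was 1 mg/kg i.v./i.p. once weekly, with vehicle 0.5% EtOH/0.5% Cremophor in 5% dextran. Treatment-related deaths were recorded, and caliper measurements were taken every 3–4 days.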

SMILES: O=C(CCCCCCNC(=O)c1cnc(N(c2ccccc2)c2ccccc2)nc1)NO [RICOLINOSTAT]
GI50 (NCI-H929 [2]): > 100000 nM
GI50 (U-266 [3]): > 100000 nM
GI50 at 48 h [4]: > 100000 nM
GI50 (RPMI-8226 [5]): 6400 nM

SMILES: O=C(/C=C/c1ccc(CNc2cccc3cccnc23)cc1)NO
IC50 [1]: 41.7 nM

SMILES: O=C(NO)c1ccc(Nc2cccc3cccnc23)cc1
IC50 [1]: 129 nM

SMILES: O=C(NO)c1ccc(CNc2cccc3c2CCCC3)cc1
IC50 [1]: 25.3 nM

SMILES: COC(=O)c1ccccc1-c1c2ccc(=N)cc-2oc2cc(N)ccc12.Cl [RHODAMINE123]
Papp B→A at 2 h, 10 µM [6]: 7.52 ×10⁻⁶ cm/s
Papp A→B at 2 h, 10 µM [7]: 1.16 ×10⁻⁶ cm/s
efflux ratio at 2 h, 10 µM [8]: 6.5
recovery at 2 h, 10 µM [9]: 89.8%
recovery at 2 h, 10 µM [10]: 93.9%

SMILES: O=C(NO)c1ccc(CCc2cccc3cccnc23)cc1
IC50 [1]: 41.7 nM

SMILES: O=C(NO)c1ccc(C(=O)Nc2cccc3ncccc23)cc1
IC50 [1]: 525 nM

SMILES: O=C(NO)c1ccc(COc2cccc3cccnc23)cc1
IC50 [1]: 2.83 nM

SMILES: O=C(NO)c1ccc(CNc2cccc3c2CCC3)cc1
IC50 [1]: 19.6 nM

SMILES: CC(C)C[C@H](NC(=O)[C@H](Cc1ccccc1)NC(=O)c1cnccn1)B(O)O [BORTEZOMIB]
Activity (NCI-H929 [11]): 42.44%
Activity (U-266 [12]): Active
Activity (U-266 [13]): 32.66%
Activity (RPMI-8226 [14]): 42.97%
Activity (NCI-H929 [15]): 16.32%
Activity (U-266 [16]): 7.8%
Activity (NCI-H929 [17]): 29.87%
Activity (RPMI-8226 [18]): 10.55%
Activity (U-266 [19]): 32.22%
Activity (RPMI-8226 [20]): 15.19%
Activity (NCI-H929 [21]): 11.59%
Activity (RPMI-8226 [22]): 31.53%
inhibition in vivo at 1 mg/kg (RPMI-8226 [23]): 70.1%
Activity (NCI-H929 [24]): Active
Activity (RPMI-8226 [25]): Active
Activity (Mus musculus): Toxic

SMILES: O=C(/C=C/c1ccc(CNc2cccc3ncccc23)cc1)NO
IC50 [1]: 25.3 nM

SMILES: O=C(NO)c1ccc(C(=O)Nc2cccc3cccnc23)cc1
IC50 [1]: 265 nM

SMILES: O=C(NO)c1cccc(CNc2cccc3cccnc23)c1
IC50 [1]: 1130 nM

Continued, values first:

IC50 [1]: 3.35 nM
SMILES: O=C(NO)c1ccc(CNc2cccc3ccncc23)cc1

IC50 [1]: 4.78 nM
SMILES: O=C(NO)c1ccc(CNc2ccc3ncccc3c2)cc1

IC50 [1]: 3.56 nM
SMILES: O=C(NO)c1ccc(CNc2cccc3cn[nH]c23)cc1

IC50 [1]: 2.33 nM
SMILES: O=C(NO)c1ccc(CNc2cccc3cnccc23)cc1

IC50 [1]: 2.31 nM
SMILES: O=C(NO)c1ccc(CNc2cncc3ccccc23)cc1

IC50 [1]: 3.25 nM
SMILES: O=C(NO)c1ccc(CNc2ccc3cccnc3c2)cc1

IC50 [1]: 11.4 nM
SMILES: Cc1ccc2cccc(NCc3ccc(C(=O)NO)cc3)c2n1

IC50 [1]: 21.5 nM
SMILES: O=C(NO)c1ccc(CNc2ccnc3ccccc23)cc1

IC50 [1]: 5.89 nM
SMILES: O=C(NO)c1ccc(CNc2cccc3nccnc23)cc1

IC50 [1]: 4.24 nM
SMILES: O=C(NO)c1ccc(CNc2ccc3ccccc3n2)cc1

IC50 [1]: 9.48 nM
SMILES: O=C(NO)c1ccc(CSc2cccc3cccnc23)cc1

IC50 [1]: 403 nM
SMILES: O=C(NO)c1ccc(CNc2cnc3ccccc3c2)cc1

IC50 [1]: 7.4 nM
SMILES: O=C(NO)c1ccc(NCc2cccc3cccnc23)cc1

Reference: ChEMBL document CHEMBL4024792, “(N-Hydroxycarbonylbenylamino)quinolines as Selective Histone Deacetylase 6 Inhibitors Suppress Growth of Multiple Myeloma in Vitro and in Vivo” (J Med Chem, 2018)
